Source: ChEMBL document CHEMBL5385869, “Novel 4-aminoquinolines: Synthesis, inhibition of the Mycobacterium tuberculosis enoyl-acyl carrier protein reductase, antitubercular activity, SAR, and preclinical evaluation” (Eur J Med Chem, 2023)
Values after ≈ are worked out from the molar mass of the structure shown. Active and inactive are the calls of the source. The calls are words filed in the database; no cut-off is given here.

How the values were obtained:
[1] = target: T1, Enoyl-[acyl-carrier-protein] reductase [NADH] (Mycobacterium tuberculosis, UniProt P9WGR1); assay: Inhibition of Mycobacterium tuberculosis InhA-catalysed chemical reaction in presence of NADH measured for 1 min by UV/Visible spectrophotometry
T1 sequence (P9WGR1 whole entry): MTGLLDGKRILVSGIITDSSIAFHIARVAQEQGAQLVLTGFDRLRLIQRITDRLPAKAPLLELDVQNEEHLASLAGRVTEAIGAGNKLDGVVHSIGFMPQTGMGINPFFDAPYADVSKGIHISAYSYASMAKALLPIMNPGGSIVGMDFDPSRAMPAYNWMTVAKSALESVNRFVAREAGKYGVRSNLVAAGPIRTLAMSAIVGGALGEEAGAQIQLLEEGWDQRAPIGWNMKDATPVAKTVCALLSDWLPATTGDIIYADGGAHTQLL
Method in brief: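 Recombinant MtInhA reaction at 25 °C in 100 mM Pipes pH 7.0, started by adding 2.2 μM enzyme and followed for 1 min. Substrate is DD-CoA, made from 2-trans-dodecenoic acid and CoA.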

[2] = tested on: Mycobacterium tuberculosis; assay: Antibacterial activity against pan-sensitive Mycobacterium tuberculosis H37Rv ATCC 27294 measured after 7 days by resazurin dye based assay; type: functional; settings: H37Rv ATCC 27294, 168 h, time 7 day
Method in brief: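 Resazurin reduction microplate assay (REMA) in Middlebrook 7H9 broth with 10% ADC and 5% DMSO. Compounds come from 2 mg/mL DMSO stocks and are 2-fold serially diluted, top concentration 0.08–40 μg/mL depending on solubility. MIC is the lowest concentration preventing the blue-to-pink colour change. Three independent experiments; the reported value is the modal or the highest value.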

[3] = target: T2, Enoyl-[acyl-carrier-protein] reductase [NADH] (Mycobacterium tuberculosis) (UniProt P9WGR1); assay: Time dependent inhibition of Mycobacterium tuberculosis InhA
T2 sequence (whole entry): T1 sequence (P9WGR1 whole entry)

[4] = target: T1, Enoyl-[acyl-carrier-protein] reductase [NADH]; assay: Noncompetitive inhibition of Mycobacterium tuberculosis InhA using DD-CoA as substrate assessed as inhibition constant for enzyme-substrate-inhibitor ternary complex in presence of varying concentrations of NADH by double reciprocal plot analysis
[5] = target: T1, Enoyl-[acyl-carrier-protein] reductase [NADH]; assay: Noncompetitive inhibition of Mycobacterium tuberculosis InhA using DD-CoA as substrate assessed as inhibition constant for enzyme-inhibitor binary complex in presence of varying concentrations of NADH by double reciprocal plot analysis
[6] = target: T1, Enoyl-[acyl-carrier-protein] reductase [NADH]; assay: Competitive inhibition of Mycobacterium tuberculosis InhA using varying concentrations of DD-CoA as substrate assessed as inhibition constant for enzyme-inhibitor binary complex in presence of NADH by Lineweaver-Burk plot analysis
Method in brief: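 Steady-state kinetics with recombinant MtInhA in 100 mM Pipes pH 7.0 at 25 °C. NADH fixed at 60 μM, DD-CoA varied 15–135 μM, inhibitor at fixed-varied levels of 0.2–4 μM. Kis is fitted to the competitive inhibition equation.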

[7] = Cytotoxicity against human HepG2 cells assessed as reduction in cell viability incubated for 72 hrs by MTT assay; type: toxicity, cell-based
Method in brief: (§1)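 Cells grown in DMEM with 10% FBS. HepG2 seeded at 4 × 10³ and Vero at 2 × 10³ cells/well, 24 h before dosing. Compounds at 1, 5 and 20 μM in 1% DMSO for 72 h at 37 °C, 5% CO2. MTT readout: 5 mg/mL reagent for 4 h, absorbance at 595 nm. Neutral red readout: 25 μg/mL dye for 3 h, then acid-ethanol desorb. Viability is expressed relative to 1% DMSO controls.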

[8] = Cytotoxicity against human HepG2 cells assessed as reduction in cell viability incubated for 72 hrs by neutral red uptake assay; type: toxicity, cell-based; method in brief: as §1
[9] = Cytotoxicity against African green monkey Vero cells assessed as reduction in cell viability incubated for 72 hrs by MTT assay; type: toxicity, cell-based; settings: chlorocebus sabaeus; method in brief: as §1
[10] = Cytotoxicity against African green monkey Vero cells assessed as reduction in cell viability incubated for 72 hrs by neutral red uptake assay; type: toxicity, cell-based; settings: chlorocebus sabaeus; method in brief: as §1
[11] = Selectivity index, ratio of CC50 for human HepG2 cells by MTT assay to MIC for pan-sensitive Mycobacterium tuberculosis H37Rv ATCC 27294; type: toxicity; settings: read-out: Selectivity Index
[12] = Selectivity index, ratio of CC50 for human HepG2 cells by neutral red uptake assay to MIC for pan-sensitive Mycobacterium tuberculosis H37Rv ATCC 27294; type: toxicity; settings: read-out: Selectivity Index
[13] = Selectivity index, ratio of CC50 for African green monkey Vero cells by MTT assay to MIC for pan-sensitive Mycobacterium tuberculosis H37Rv ATCC 27294; type: toxicity, cell-based; settings: read-out: Selectivity Index
[14] = Selectivity index, ratio of CC50 for African green monkey Vero cells by neutral red uptake assay to MIC for pan-sensitive Mycobacterium tuberculosis H37Rv ATCC 27294; type: toxicity, cell-based; settings: read-out: Selectivity Index
[15] = target: T1, Enoyl-[acyl-carrier-protein] reductase [NADH]; assay: Binding affinity to Mycobacterium tuberculosis InhA assessed as dissociation constant at 250 uM at 25 degreeC in presence of NADH by fluorescence spectroscopy
Method in brief: (§2)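 Titration of pre-formed MtInhA:NADH complex (2 mL of 3 μM enzyme with 20 μM NADH), adding microliter aliquots of 250 μM ligand stock with dilution kept ≤1%. Intrinsic fluorescence read at 295 nm excitation, 310–500 nm emission. Temperatures 15, 20, 25 and 30 °C. KD is fitted to a hyperbolic isotherm. ΔH°, ΔS° and ΔG° come from van't Hoff analysis of KD across temperatures.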

[16] = target: T2, Enoyl-[acyl-carrier-protein] reductase [NADH] (Mycobacterium tuberculosis); assay: Binding affinity to Mycobacterium tuberculosis InhA assessed as change in enthalpy at 250 uM in presence of NADH by fluorescence spectroscopy
[17] = target: T2, Enoyl-[acyl-carrier-protein] reductase [NADH] (Mycobacterium tuberculosis); assay: Binding affinity to Mycobacterium tuberculosis InhA assessed as change in entropy at 250 uM in presence of NADH by fluorescence spectroscopy
[18] = target: T2, Enoyl-[acyl-carrier-protein] reductase [NADH] (Mycobacterium tuberculosis); assay: Binding affinity to Mycobacterium tuberculosis InhA assessed as gibbs free energy change at 250 uM in presence of NADH by fluorescence spectroscopy; method in brief: as §2
[19] = tested on: Mycobacterium tuberculosis; assay: Antibacterial activity against Mycobacterium tuberculosis H37Rv ATCC 27294 infected in CF-1 mouse assessed as reversal of bacterial growth in spleen at 300 uM/kg, po administered daily for 14 days starting from 7 days post infection; type: functional, organism-based; settings: time 14.0 day
Method in brief: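 Mice treated by gavage from 7 days post-infection for 14 days, daily, at 300 or 450 μM/kg. Lungs and spleen homogenized in saline and plated for CFU. Comparisons are against vehicle and early-control groups.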

Compound | IC50 [1] | MIC [2] | further results
Cc1cc(Nc2ccc(N3CCCC3CO)cc2)c2cc(Br)ccc2n1 (stereo not given) | > 50 µM | 12.1 µM (≈ 4.99 µg/mL) | 
CCOC(=O)c1ccc2nc(C)cc(Nc3ccc(CC)cc3)c2c1 | 41.3 µM | 29.9 µM (≈ 10 µg/mL) | 
CCc1cc(Nc2ccc(N3CCCCC3)cc2)c2cc(Br)ccc2n1 | 1.54 µM | 0.75 µM (≈ 0.308 µg/mL) | 
CCCCc1ccc(Nc2cc(C)nc3ccc(C(=O)OCC)cc23)cc1 | 11.2 µM | 6.9 µM (≈ 2.5 µg/mL) | 
CCOC(=O)c1ccc2nc(C)cc(Nc3ccc(-n4cccn4)cc3)c2c1 | 8 µM | > 6.7 µM | 
CCOC(=O)c1ccc2nc(C)cc(Nc3ccc(N4CCCC4)cc3)c2c1 | 21.7 µM | 13.3 µM (≈ 4.99 µg/mL) | 
Cc1cc(Nc2ccc(N3CCC(C)CC3)cc2)c2cc(Br)ccc2n1 | 1.4 µM | 0.7 µM (≈ 0.287 µg/mL) | TDI [3]: inactive; Ki [4]: 690 nM; Ki [5]: 720 nM; Ki [6]: 790 nM; CC50 at 72 h [7]: 5.3 µM; CC50 at 72 h [8]: 12.2 µM; CC50 at 72 h [9]: 9.7 µM; CC50 at 72 h [10]: 6.2 µM; selectivity ratio [11]: 7.6; selectivity ratio [12]: 17.4; selectivity ratio [13]: 13.8; selectivity ratio [14]: 8.9; Kd [15]: 1250 nM; deltaH [16]: -5.6 kcal/mol; deltaS [17]: 8.3 cal/mol/K; deltaG [18]: -8 kcal/mol
CCOC(=O)c1ccc2nc(C)cc(Nc3ccc(N4CCSCC4)cc3)c2c1 | > 50 µM | > 12.3 µM | 
Cc1cc(Nc2ccc(N3CCC(c4ccccc4)CC3)cc2)c2cc(Br)ccc2n1 | > 50 µM | 1.33 µM (≈ 0.628 µg/mL) | 
CCOC(=O)c1ccc2nc(C)cc(Nc3ccc(CN4CCCCC4)cc3)c2c1 | > 50 µM | 49.6 µM (≈ 20 µg/mL) | 
CCOC(=O)c1ccc2nc(C)cc(Nc3ccc(-n4cnc5ccccc54)cc3)c2c1 | 42.1 µM | > 47.3 µM | 
CCOc1ccc2nc(C)cc(Nc3ccc(N4CCCCC4)cc3)c2c1 | 9.5 µM | 6.9 µM (≈ 2.49 µg/mL) | 
CCCc1ccc(Nc2cc(C)nc3ccc(C(=O)OCC)cc23)cc1 | 19.6 µM | 14.3 µM (≈ 4.98 µg/mL) | 
Cc1cc(Nc2ccc(N3CCCCC3)cc2)c2cc(N(C)C)ccc2n1 | 20 µM | 6.9 µM (≈ 2.49 µg/mL) | 
CC[C@@H](CO)NCCN[C@@H](CC)CO |  |  | Activity [19]: inactive
CCOC(=O)c1ccc2nc(C)cc(Nc3ccc(N4CCOCC4)cc3)c2c1 | 19.5 µM | 51.1 µM (≈ 20 µg/mL) | 
CO[C@H]1/C=C/O[C@@]2(C)Oc3c(C)c(O)c4c(O)c(c(/C=N/N5CCN(C)CC5)c(O)c4c3C2=O)NC(=O)/C(C)=C\C=C\[C@H](C)[C@H](O)[C@@H](C)[C@@H](O)[C@@H](C)[C@H](OC(C)=O)[C@@H]1C [RIFAMPIN] |  | 0.05 µM (≈ 0.0411 µg/mL) | 
Cc1cc(Nc2ccc(N3CCCCC3)cc2)c2cc([N+](=O)[O-])ccc2n1 | 18.6 µM | 6.9 µM (≈ 2.5 µg/mL) | 
COc1ccc2nc(C)cc(Nc3ccc(N4CCCCC4)cc3)c2c1 | 4.7 µM | 3.6 µM (≈ 1.25 µg/mL) | 
CCOC(=O)c1ccc2nc(C)cc(Nc3ccc(N4CCC(C)CC4)cc3)c2c1 | 10.9 µM | 6.2 µM (≈ 2.5 µg/mL) | 
Cc1cc(Nc2ccc(-n3cccn3)cc2)c2cc(Br)ccc2n1 | 4.85 µM | 3.3 µM (≈ 1.25 µg/mL) | 
Cc1cc(Nc2ccc(N3CCCCC3)cc2)c2cc(C(C)C)ccc2n1 | 8.2 µM | 6.9 µM (≈ 2.48 µg/mL) | 
Cc1ccc2nc(C)cc(Nc3ccc(N4CCCCC4)cc3)c2c1 | 17.2 µM | 7.5 µM (≈ 2.49 µg/mL) | 
CCOC(=O)c1ccc2nc(C)cc(Nc3ccc(N4CCN(Cc5ccccc5)CC4)cc3)c2c1 | 26.2 µM | 10.4 µM (≈ 5 µg/mL) | 
Cc1cc(Nc2ccc(N3CCCCC3)cc2)c2cc(F)ccc2n1 | 38.3 µM | 14.9 µM (≈ 5 µg/mL) | 
CCOC(=O)c1ccc2nc(C)cc(Nc3ccc(C(=O)N4CCCC4)cc3)c2c1 | 44.5 µM | > 49.6 µM | 
Cc1cc(Nc2ccc(N3CCCCC3)cc2)c2cc(C#N)ccc2n1 | 19.6 µM | 14.6 µM (≈ 5 µg/mL) | 
CCc1cc(Nc2ccc(N3CCCCC3)cc2)c2cc(Cl)ccc2n1 | 2.9 µM | 1.7 µM (≈ 0.622 µg/mL) | 
